Experiments:
Type in all cases: biochemical
[1] = system: skeletal muscle myosin II; test: in vitro ATPase assay myosin II
[2] = system: PLK1; test: in vitro kinase assay PLK1; details: at 100 μM
[3] = system: Casein kinase II; test: in vitro kinase assay Casein kinase II; details: at 100 μM
[4] = biological target: actomyosin V-ADP (Gallus gallus, UniProt Q02440); test: MANT-ADP release from actomyosin V
How it was run: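 Transient-kinetic measurement of MANT-ADP release from a preformed actomyosin V–ADP complex, using the fluorescent nucleotide analog. Release amplitudes are normalized and plotted against test compound concentration. Affinity comes from the best fit of that concentration dependence of the amplitudes.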

[5] = system: myosin VI; test: in vitro ATPase assay myosin VI; details: at 50 μM
[6] = system: CHK1; test: in vitro kinase assay CHK1; details: at 100 μM
[7] = system: Abl kinase; test: in vitro kinase assay Abl kinase; details: at 100 μM
[8] = system: Aurora kinase; test: in vitro kinase assay Aurora kinase; details: at 100 μM
[9] = system: myosin V; test: single MANT-ATP turnover measurements, myosin V without actin; details: absence of actin; data not shown
[10] = biological target: single ATPase motor domain of chicken Myosin Va (Gallus gallus, UniProt Q02440); test: enzyme-coupled steady-state actin-activated ATPase assay, single-headed myosin V
[11] = system: p42 MAP kinase; test: in vitro kinase assay p42 MAP kinase; details: at 100 μM

inhibition of ATPase activity ([1]; at 50 μM)	inhibition of kinase [2]	inhibition of kinase [3]	effect on ADP release ([4]; actomyosin-ADP prepared by equilibrating actomyosin and ADP, data not shown)	inhibition of ATPase activity [5]	inhibition of kinase [6]	inhibition of kinase [7]	inhibition of kinase [8]	effect on ATP binding and rate-limiting Pi release [9]	mode of inhibition (effect on kcat and apparent KM for actin) ([10]; 12 μM MyoVin-1, various concentrations of actin)	increase in KI in presence of 0.1% triton X ([10]; 0.1% triton X in assay buffer vs without)	Ki ([10]; single-headed myosin V, steady-state actin-activated ATP hydrolysis) [µM]	inhibition of kinase [11]	inhibition of ATPase activity ([1]; positive control, concentration not given)	SMILES	effect on ADP release ([4]; actomyosin V-ADP prepared by mixing with ATP)
not observed any measurable inhibition	5–10%	5–10%	unaffected	not observed any measurable inhibition	5–10%	5–10%	5–10%	unaffected	uncompetitive inhibition	~ 1.25 fold	~6	5–10%		O=C(O)c1cccc(SCc2cccc(Nc3ncc4c(-c5ccc(N6CCOCC6)cc5)[nH]nc4n3)c2)c1 [Compound 8]	lowers the amplitude, but not the rate constant of ADP release
													significantly inhibited	Cc1ccc2c(c1)C(=O)C1(O)CCN(c3ccccc3)C1=N2 (stereo not drawn) [blebbistatin, reference compound]	

Source: paper PMC3063097 (Angewandte Chemie (International ed. in English), 2010)
